In ChEMBL document CHEMBL1152770, “Inhibitors of hepatitis C virus polymerase: synthesis and biological characterization of unsymmetrical dialkyl-hydroxynaphthalenoyl-benzothiadiazines” (J Med Chem, 2009) one finds Ratio, solubility and logD data, which are given here for two molecules.

The test system of data set [1] is Nucleic Acid. The data set is described as follows: Ratio of drug level in rat liver after 12 hrs to EC50 for HCV isolate Con1 in presence of 40% human serum. The data set is classed as tissue-based.
The subject of data set [2] is Nucleic Acid. The data set is described as follows: Ratio of drug level in rat liver after 6 hrs to EC50 for HCV isolate Con1 in presence of 40% human serum. The data set is classed as tissue-based.
A short description of data set [3]: Solubility in polyethylene glycol 400 at 25 deg C. The data set is classed as physicochemical. The gist of the method: (§1)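 Equilibrium solubility in PEG 400, in 50 mM citrate buffer pH 4 or in 50 mM phosphate buffer pH 7.4. Buffers brought to ionic strength 0.155 M with NaCl. Vials rotated at 25 °C for 4 days, final pH measured, then supernatant assayed by reverse-phase HPLC at 262 nm against a linear standard curve.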

The nature of data set [4]: Aqueous solubility in 50 mM phosphate buffer at pH 7.4. The data set is classed as physicochemical. The gist of the method:
as §1

Data set [5] in a line: n-Octanol-phosphate buffer distribution coefficient, log D at pH 7.4. The data set is classed as physicochemical. The gist of the method:
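Compound was dissolved in n-octanol and mixed with 50 mM phosphate buffer, isotonic with NaCl, pH 7.4. The mixture was tumbled at 25 °C, 25 rpm, for 2-3 days, then centrifuged to split the phases. Each phase was assayed by reverse-phase HPLC (UV 262 nm) against a linear standard curve. D is the octanol/buffer concentration ratio.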

Some results are limits rather than exact numbers.

For `CC(C)(C)CC[C@@]1(C)C(=O)C(C2=NS(=O)(=O)c3cc(NS(C)(=O)=O)ccc3N2)=C(O)c2ccccc21`, the Ratio in data set [1] amounted to 270; in data set [2], 1400.

Consider `CS(=O)(=O)Nc1ccc2c(c1)S(=O)(=O)N=C(c1c([O-])c3ccccc3n(NC3CCC3)c1=O)N2.[Na+]`, for which the solubility (usually the dissolved amount per volume that the medium holds) in data set [3] is > 191.8 mg/mL; in data set [4], < 0.07 µg/mL. The logD (as a rule, the decadic logarithm of the distribution of all forms, ionised or not, between an organic phase and buffer at a given pH) in data set [5] stood at 1.45.
